STAT3 inh-1 = STAT3 signaling inhibition. U3A cells, IL-6 STAT3-luciferase reporter, luminescence; host cell line lacks STAT1. inhibition, % at 5.5 µM. 190,000 tested, 0.89% active;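 active means inhibition above the mean inhibition across all screened compounds plus 3 SD, cut at about 44% in these data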;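 further: 0% = DMSO only wells and 100% = 100 µM nifuroxazide control wells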
STAT3 activator = increases IL-6 driven STAT3 reporter signal | activation (% of control), % at 5.6 µM | AID 871 | U3A cells, IL-6 STAT3-luciferase reporter, luminescence; 100% = signal with IL-6 EC80 alone | 190,000 tested, 0.91% active;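 active means activation above the screen-wide mean of compound activation plus 3 SD, cut at about 130% in these data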;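 further: 0% = background luminescence of wells with medium and substrate only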
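Material: human U3A cells carrying STAT3-luciferase construct. Measured by: reporter luminescence signal. Timing: compound 1 h, then IL-6 6 h at 37 °C.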
STAT1 activator = increases IFN-gamma driven STAT1 reporter signal | NIH 3T3 STAT1-luciferase reporter, luminescence; 100% = IFN-gamma alone, no compound | activation (% of control), % at 5.5 µM | 200,000 tested, 2.6% active | AID 932;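 active means activation above the screen-wide mean activation plus 3 SD, cut at about 130% in these data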;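 further: raw ratio to IFN-gamma control signal so 100% means no change and 0% no light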
STAT1 inh = STAT1 signaling inhibition. NIH 3T3 STAT1-luciferase reporter, IFN-gamma, luminescence. 200,000 tested, 0.35% active. AID 920. inhibition, % at 5.5 µM;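 active means inhibition above a set limit, the mean inhibition across all tested compounds plus 3 SD, cut at about 34% in these data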;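 further: 0% = IFN-gamma with DMSO and 100% = IFN-gamma with 300 µM nifuroxazide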
APP 5'UTR act = APP 5'UTR luciferase reporter activation; AID 1276; SH-SY5Y APP 5'UTR luciferase reporter, luminescence; zero percent = DMSO vehicle wells; 190,000 tested, 1% active; activation, % at 2 µM;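 active means activation above a set limit, based on mean plus 3 SD of controls, cut at about 140% in these data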
NF-kB expr up = NF-kB expression increase, human neuronal cells. NF-kB reporter expression; stronger effect = higher value. 190,000 tested, 1.6% active. fold change at 12.5 µM; in the data active means fold change above about 3.3
STAT3 inh-2 = STAT3 inhibition, confirmation assay; shares compounds with STAT3 inh-1; U3A cells, IL-6 STAT3 luciferase reporter, luminescence; cell line lacks STAT1; inhibition, % at 5.7 µM; 1,200 tested, 45% active;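 active means inhibition above the hit cutoff computed for the primary STAT3 screen, cut at about 44% in these data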;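 further: 0% = IL-6 plus DMSO and 100% = IL-6 plus nifuroxazide control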
NFkB inh STAT3ct = inhibits NF-kappaB, counter-screen to STAT3 inhibitors; shares compounds with STAT3 inh-1; HEK293T NF-kB luciferase reporter, TNF-alpha induced; inhibition, % at 5.7 µM; 1,200 tested, 36% active;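 active means inhibition above the mean of solvent-only control wells plus 3 SD, cutoff set per campaign, cut at about 13% in these data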;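 further: 0% = TNF-alpha with DMSO and 100% = TNF-alpha with MG high control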
STAT1 inh STAT3c = STAT1 inhibition in STAT3 inhibitor counter-screen; shares compounds with STAT3 inh-1; 1,200 tested, 27% active; NIH 3T3 STAT1-luciferase reporter, IFN-gamma induced, luminescence; inhibition, % at 5.7 µM;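 active means inhibition above the mean plus 3 SD of solvent-only control wells, limit set per screening run, cut at about 16% in these data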;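 further: 0% = DMSO with IFN-gamma and 100% = nifuroxazide control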
* = called active by the depositor; . = not tested or not shown. Most compounds without a hit are left out; they make up all but 5.1% or so of the library.

SMILES	STAT3 inh-1	STAT3 activator	STAT1 activator	STAT1 inh	APP 5'UTR act	NF-kB expr up	STAT3 inh-2	NFkB inh STAT3ct	STAT1 inh STAT3c
O=C(/C(=C(\O)c1ccccc1)c1ncc[nH]1)c1ccccc1	-4	104	101	-1	-1	1	.	.	.
Cc1cccc(C)c1NC(=O)N1CCN(c2nc3ccccc3s2)CC1	56*	55	97	4	-5	1.5	57*	8	4
N#CCCN(C(=O)COc1ccc(Cl)cc1Cl)c1ccccc1	-12	107	103	-1	0	1.1	.	.	.
O=C(Nc1nc2ccccc2[nH]1)c1ccc(F)cc1	72*	39	103	-3	107	2.7	34	-7	-74
CC(C)OC(=O)c1sc2nc(-c3ccccc3)ccc2c1N	61*	56	112	-13	168*	0.79	17	-23	-163
Cc1ccc(C)c(NC(=O)CS(=O)(=O)c2cccc3nsnc23)c1	-4	103	98	2	4	1	.	.	.
Cc1ccc(S(=O)(=O)Nc2ccccc2C(=O)Nc2nc(-c3ccc(F)cc3)cs2)cc1	45*	63	73	30	0	0.38	33	18*	26*
c1ccc(-c2csc3ncnc(NCCCN4CCOCC4)c23)cc1	20	85	88	14	2	0.85	.	.	.
NC(=O)c1ccc(N2CCN(S(=O)(=O)c3ccccc3)CC2)c([N+](=O)[O-])c1	72*	41	78	24	-12	0.92	71*	23*	28*
O=C(CCl)N(c1ccccc1)c1c[nH]c2ccccc12	45*	64	69	34	-32	0.41	31	19*	28*
Cc1cc(C(=O)CN2C(=O)NC(C)(c3ccccc3)C2=O)c(C)n1CC1CCCO1 (centres undefined)	3	97	94	6	7	0.64	.	.	.
O=C1CNC(=O)/C1=C\N1CCN(C(c2ccccc2)c2ccccc2)CC1	-1	104	100	1	0	1.4	.	.	.
COc1ccc(N(C(=O)CCl)C(C(=O)NCCc2ccccc2)c2cccs2)cc1Cl (centres undefined)	91*	23	83	19	2	0.13	104*	2	20*
Cc1ccc(S(=O)(=O)/N=C(\N)Nc2nc(C)c3cc(C)c(C)cc3n2)cc1	44*	66	99	0	-4	0.98	30	-7	-16
CC(=O)c1c(C)[nH]c(C(=O)COc2cc(C)cc(C)c2)c1C	44*	66	89	12	9	0.88	36	7	12
COc1ccc(-c2nc(CSCC(=O)N3CCN(C(=O)c4ccco4)CC3)c(C)o2)cc1OC	9	100	99	1	9	0.97	.	.	.
CC(=O)N1CCc2cc(S(=O)(=O)Nc3cccc(C(F)(F)F)c3)ccc21	44*	63	81	21	-21	0.55	39	2	19*
Cc1ccc(-c2nc3cc(N)ccc3o2)cc1	59*	51	125	-27	45	5.4*	17	-16	-120
CCc1ccc(C(=O)Nc2ccc(OC)c(S(=O)(=O)N3CCOCC3)c2)cc1	16	87	88	13	10	0.85	.	.	.
O=C(C1CC1)N1CCc2cc(Br)cc(S(=O)(=O)NCc3ccc4c(c3)OCO4)c21	0	104	102	-1	-14	1.3	.	.	.
c1ccc(CCn2nnnc2CN2CCCc3ccccc32)cc1	-35	128	103	-4	34	1.6	.	.	.
CCCCOc1ccc(C(=O)Nc2ccncc2)cc1	79*	36	84	18	19	1	79*	4	14
O=C(CCc1nc(-c2ccccc2F)no1)NC1CCCCC1	13	92	96	4	7	1.3	.	.	.
Cc1ccccc1N1C(S)=C(C#N)C(=O)NC12CCCCC2	6	93	100	0	12	1.2	.	.	.
CC(=O)Nc1ccc2oc(-c3cc(F)c(F)cc3Cl)nc2c1	46*	63	148*	-37	33	6.1*	32	-24	-91
SMILES	STAT3 inh-1	STAT3 activator	STAT1 activator	STAT1 inh	APP 5'UTR act	NF-kB expr up	STAT3 inh-2	NFkB inh STAT3ct	STAT1 inh STAT3c
CCC(=O)c1ccc(OCc2ccc(C(=O)c3ccccc3)cc2)cc1	50*	62	73	27	-2	0.87	43	8	19*
Cc1ccc(N=c2c([N+](=O)[O-])nn(-c3ccc4c(c3)OCCO4)n2O)c(Cl)c1	49*	62	71	30	14	0.7	-15	0	-61
COc1ccccc1C(=O)C1CCCN(C(=O)c2cccc(-n3cccn3)c2)C1 (centres undefined)	6	98	97	2	5	1.1	.	.	.
Cc1sc2ncnc(Sc3ccccc3C(=O)O)c2c1C	7	103	103	-5	15	0.88	.	.	.
CCOC(=O)c1ccc(NC(=O)CSc2nc3cccnc3n2C)cc1	54*	59	92	8	21	0.91	39	2	12
O=C(CC1C(=O)NCCN1Cc1c(F)cccc1Cl)NC1CCCC1 (centres undefined)	1	101	97	1	-12	1	.	.	.
Cc1nn(CC(=O)NCc2ccc(C(=O)O)cc2)c(C)c1[N+](=O)[O-]	28	83	87	13	-12	1.1	.	.	.
CS(=O)(=O)c1ccc2nc(NC(=O)c3cccs3)sc2c1	59*	53	88	13	117	2.7	17	-7	-60
COCCn1c(C)cc(C(=O)COC(=O)c2n[nH]c3ccccc23)c1C	83*	34	74	29	98	0.87	51*	23*	-20
Cc1cccc(N2CCN(C(=O)CSCc3c(C)noc3C)CC2)c1C	70*	46	80	22	12	0.89	59*	11	14
COc1cccc(C(=O)Nc2ccc(NC(=O)C(C)(C)C)cn2)c1	58*	55	85	16	138*	1.9	8	-14	-67
CC(=O)c1cccc(NC(=S)N2c3ccccc3CC2C)c1 (centres undefined)	34	77	100	0	12	0.8	.	.	.
CCCCCCn1c(SCCCC)nc2c1c(=O)[nH]c(=O)n2C	-7	110	99	1	7	0.97	.	.	.
COc1cccc(NC(=O)C(NC2CCCC2)c2ccccc2)c1 (centres undefined)	0	104	98	3	1	1.1	.	.	.

Source: PubChem BioAssay
